Laboratory results from ChEMBL document CHEMBL2016487, “Pyrazolopyrimidines as dual Akt/p70S6K inhibitors” (Bioorg Med Chem Lett, 2012).
pIC50: −log10 of the molar value.

Assays:
[1] = target: T1, Ribosomal protein S6 kinase beta-1 (Homo sapiens, UniProt P23443); experiment: Inhibition of p70S6K after 3 hrs by luciferase based chemiluminescence assay
[2] = Half life in rat at 5 mg/kg, iv; assay type: ADME, organism-based; design: dose 5 mg/kg, route intravenous; details: in vivo
[3] = target: T2, RAC-alpha serine/threonine-protein kinase (Homo sapiens, UniProt P31749); experiment: Inhibition of AKT1-mediated GSK3beta phosphorylation in human PC3 cells after 3 hrs by chemiluminescence assay; assay type: cell-based, PC-3
T2 sequence (P31749 whole entry): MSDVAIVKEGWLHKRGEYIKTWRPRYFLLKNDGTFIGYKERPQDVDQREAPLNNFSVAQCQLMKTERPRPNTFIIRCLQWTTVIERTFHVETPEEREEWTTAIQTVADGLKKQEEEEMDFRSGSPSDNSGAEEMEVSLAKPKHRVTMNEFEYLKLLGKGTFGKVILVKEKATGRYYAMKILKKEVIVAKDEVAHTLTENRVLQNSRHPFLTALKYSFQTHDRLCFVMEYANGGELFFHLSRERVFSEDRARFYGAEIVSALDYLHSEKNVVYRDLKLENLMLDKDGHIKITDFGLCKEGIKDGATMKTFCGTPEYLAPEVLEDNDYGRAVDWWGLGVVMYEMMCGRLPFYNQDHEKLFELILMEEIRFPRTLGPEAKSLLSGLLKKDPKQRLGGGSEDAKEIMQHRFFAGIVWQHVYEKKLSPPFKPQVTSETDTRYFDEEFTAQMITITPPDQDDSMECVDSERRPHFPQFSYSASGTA
Outline: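 PC-3 cells seeded at 7.5 × 10³ cells/well, grown 24 h, then serum-starved 24 h. Compound treatment 3 h in triplicate (0.2% DMSO final), followed by 100 ng/ml IGF1 for 30 min. Fixed and processed as a cell ELISA using anti-phospho-GSK3β (S9) and anti-total-GSK3β antibodies, chemiluminescent read-out.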

[4] = target: T1, Ribosomal protein S6 kinase beta-1; experiment: Inhibition of p70S6K-mediated ribosomal protein S6 phosphorylation in human A549 cells after 3 hrs by chemiluminescence assay; assay type: cell-based
Outline: (§1)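 A549 or PC-3 cells seeded at 7.5 × 10³ cells/well in DMEM with heat-inactivated 10% FBS, 1% penicillin–streptomycin, 1% non-essential amino acids, grown 48 h at 37 °C, 5% CO₂. Treated 3 h with compound at 1.2–300 nM, triplicate, 0.2% DMSO final. Fixed in 4% formaldehyde, blocked, probed with anti-phospho-S6 (Ser240/244) and anti-total-S6 overnight at 4 °C, chemiluminescent read-out.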

Rattus norvegicus [5] = experiment: Dose normalized AUC in rat at 5 mg/kg, po; assay type: ADME, organism-based; design: dose 5 mg/kg, route oral; details: in vivo
[6] = target: T1, Ribosomal protein S6 kinase beta-1; experiment: Inhibition of p70S6K-mediated ribosomal protein S6 phosphorylation in human PC3 cells after 3 hrs by chemiluminescence assay; assay type: cell-based, PC-3; outline: as §1
[7] = Oral bioavailability in rat at 5 mg/kg; assay type: ADME, organism-based; details: in vivo
[8] = Half life in rat at 5 mg/kg, po; assay type: ADME, organism-based; design: dose 5 mg/kg, route oral; details: in vivo
[9] = Plasma concentration in mouse at 100 mg/kg after 1 hr; assay type: ADME, organism-based; design: dose 100 mg/kg
Outline: (§2)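 Mouse plasma levels measured 1 and 4 h after a 100 mg/kg dose.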

[10] = Volume of distribution in rat at 5 mg/kg; assay type: ADME, organism-based; design: dose 5 mg/kg; details: in vivo
Rattus norvegicus [11] = experiment: Dose normalized AUC in rat at 5 mg/kg, iv; assay type: ADME, organism-based; design: dose 5 mg/kg, route intravenous; details: in vivo
[12] = target: T2, RAC-alpha serine/threonine-protein kinase; experiment: Inhibition of AKT1 after 3 hrs by luciferase based chemiluminescence assay
[13] = Cmax in rat at 5 mg/kg, po; assay type: ADME, organism-based; design: dose 5 mg/kg, route oral; details: in vivo
[14] = Cmax in rat at 5 mg/kg, iv; assay type: ADME, organism-based; design: dose 5 mg/kg, route intravenous; details: in vivo
[15] = Clearance in rat at 5 mg/kg; assay type: ADME, organism-based; design: dose 5 mg/kg; details: in vivo
[16] = Plasma concentration in mouse at 100 mg/kg after 4 hrs; assay type: ADME, organism-based; design: dose 100 mg/kg; outline: as §2
[17] = Drug metabolism in mouse liver microsomes at 15 uM after 30 mins; assay type: ADME, Microsome; details: read-out: Drug metabolism
Outline: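 Mouse liver microsomes at 0.5 mg/mL, incubated 30 min with compound at 15 µM; value reported as % conversion.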

[18] = Oral bioavailability in rat at 2.5 mg/kg; assay type: ADME, organism-based; details: in vivo
[19] = Cmax in rat at 2.5 mg/kg, po; assay type: ADME, organism-based; design: dose 2.5 mg/kg, route oral; details: in vivo
[20] = Half life in rat at 2.5 mg/kg, iv; assay type: ADME, organism-based; design: dose 2.5 mg/kg, route intravenous; details: in vivo
[21] = Volume of distribution in rat at 2.5 mg/kg; assay type: ADME, organism-based; design: dose 2.5 mg/kg; details: in vivo
[22] = Clearance in rat at 2.5 mg/kg; assay type: ADME, organism-based; design: dose 2.5 mg/kg; details: in vivo
Rattus norvegicus [23] = experiment: Dose normalized AUC in rat at 2.5 mg/kg, po; assay type: ADME, organism-based; design: dose 2.5 mg/kg, route oral; details: in vivo
[24] = Plasma concentration in mouse at 30 mg/kg after 4 hrs; assay type: ADME, organism-based; design: dose 30 mg/kg
Rattus norvegicus [25] = experiment: Dose normalized AUC in rat at 2.5 mg/kg, iv; assay type: ADME, organism-based; design: dose 2.5 mg/kg, route intravenous; details: in vivo
[26] = Half life in rat at 2.5 mg/kg, po; assay type: ADME, organism-based; design: dose 2.5 mg/kg, route oral; details: in vivo
[27] = Cmax in rat at 2.5 mg/kg, iv; assay type: ADME, organism-based; design: dose 2.5 mg/kg, route intravenous; details: in vivo

T1 sequence (P23443 whole entry): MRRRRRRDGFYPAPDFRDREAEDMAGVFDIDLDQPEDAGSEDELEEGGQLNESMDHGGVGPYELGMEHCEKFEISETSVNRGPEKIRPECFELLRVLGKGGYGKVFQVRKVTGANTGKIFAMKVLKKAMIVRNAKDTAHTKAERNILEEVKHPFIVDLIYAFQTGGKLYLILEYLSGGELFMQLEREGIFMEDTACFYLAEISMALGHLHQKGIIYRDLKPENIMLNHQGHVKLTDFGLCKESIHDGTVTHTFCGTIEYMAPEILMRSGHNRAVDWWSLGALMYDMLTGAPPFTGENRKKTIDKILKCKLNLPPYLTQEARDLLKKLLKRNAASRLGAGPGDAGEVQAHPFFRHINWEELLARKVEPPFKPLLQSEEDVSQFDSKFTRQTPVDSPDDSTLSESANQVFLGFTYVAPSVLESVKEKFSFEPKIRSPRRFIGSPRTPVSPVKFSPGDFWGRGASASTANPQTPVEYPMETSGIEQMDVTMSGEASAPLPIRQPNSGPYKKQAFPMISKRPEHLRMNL

**Q.** With Cc1c(NCCN2CCCC2)cc(OCC(C)C)cc1N1CCN(c2ncnc3[nH]nc(Br)c23)CC1 as the compound, how does the pIC50 [1] read?
**A.** 9.00

**Q.** And the half-life [2]?
**A.** 2.5 h

**Q.** And the pIC50 [3]?
**A.** 6.15

**Q.** What about the pIC50 [4] of the same compound?
**A.** 7.43

**Q.** What about the AUC/dose (Rattus norvegicus [5]) of the same compound?
**A.** 0.05 µM·kg·h/mg

**Q.** And the pIC50 [6]?
**A.** 6.67

**Q.** And the bioavailability [7]?
**A.** 13%

**Q.** What about the half-life [8] of the same compound?
**A.** 1.7 h

**Q.** And the concentration at 1 h [9]?
**A.** 1.2 µM

**Q.** What about the Vd [10] of the same compound?
**A.** 14.7 L/kg

**Q.** What about the AUC/dose (Rattus norvegicus [11]) of the same compound?
**A.** 0.35 µM·kg·h/mg

**Q.** And the pIC50 [12]?
**A.** 8.05

**Q.** And the Cmax [13]?
**A.** 0.07 µM

**Q.** What about the Cmax [14] of the same compound?
**A.** 1.15 µM

**Q.** And the clearance [15]?
**A.** 4.77 L/h/kg

**Q.** And the concentration at 4 h [16]?
**A.** 1.3 µM

**Q.** Which results are given for Cc1c(NCCN2CCCC2)cc(Cl)cc1N1CCN(c2ncnc3[nH]nc(Br)c23)CC1?
**A.** pIC50 [1]: 8.70; pIC50 [3]: 5.90; pIC50 [4]: 7.03; pIC50 [6]: 6.35; pIC50 [12]: 7.38; metabolised at 0.5 h, 15 µM [17]: 19%

**Q.** With Cc1noc(-c2cc(NCCN3CCCC3)c(C)c(N3CCN(c4ncnc5[nH]nc(Br)c45)CC3)c2)n1 as the compound, how does the pIC50 [1] read?
**A.** 9.00

**Q.** What about the pIC50 [3] of the same compound?
**A.** 6.18

**Q.** What about the bioavailability [18] of the same compound?
**A.** 10%

**Q.** And the Cmax [19]?
**A.** 0.01 µM

**Q.** And the pIC50 [4]?
**A.** 7.89

**Q.** What about the half-life [20] of the same compound?
**A.** 2.4 h

**Q.** What about the Vd [21] of the same compound?
**A.** 14.2 L/kg

**Q.** And the pIC50 [6]?
**A.** 7.33

**Q.** What about the clearance [22] of the same compound?
**A.** 4.38 L/h/kg

**Q.** What about the concentration at 1 h [9] of the same compound?
**A.** 0.3 µM

**Q.** And the pIC50 [12]?
**A.** 8.22

**Q.** And the AUC/dose (Rattus norvegicus [23])?
**A.** 0.05 µM·kg·h/mg

**Q.** And the concentration at 4 h [24]?
**A.** 0.1 µM

**Q.** And the AUC/dose (Rattus norvegicus [25])?
**A.** 0.45 µM·kg·h/mg

**Q.** What about the half-life [26] of the same compound?
**A.** 2.9 h

**Q.** What about the Cmax [27] of the same compound?
**A.** 0.37 µM
